≈ marks a conversion by molar mass, not a printed value.
What was measured:
Type in all cases: functional
[1] = tested on: Staphylococcus aureus; assay: Antibacterial activity against methicillin-resistant Staphylococcus aureus isolate 11 incubated overnight by agar dilution method
In short: (§1)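 MIC by agar dilution. Strains were grown overnight in LB broth and diluted, then about 10^4 CFU (2 μL spots) were spotted onto LB agar plates containing test compound at 0.5 to 8 μg mL−1 agar. Plates were incubated overnight at 37 °C and inspected for growth. Clinical MSSA and MRSA isolates came from local hospitals.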

[2] = tested on: Staphylococcus aureus; assay: Antibacterial activity against Staphylococcus aureus ATCC 29213 incubated overnight by agar dilution method; in short: as §1
[3] = tested on: Staphylococcus aureus; assay: Antibacterial activity against methicillin-sensitive Staphylococcus aureus isolate 1 incubated overnight by agar dilution method; in short: as §1
[4] = tested on: Staphylococcus aureus; assay: Antibacterial activity against methicillin-sensitive Staphylococcus aureus isolate 2 incubated overnight by agar dilution method; in short: as §1
[5] = tested on: Staphylococcus aureus; assay: Antibacterial activity against methicillin-sensitive Staphylococcus aureus isolate 3 incubated overnight by agar dilution method; in short: as §1
[6] = tested on: Staphylococcus aureus; assay: Antibacterial activity against methicillin-sensitive Staphylococcus aureus isolate 4 incubated overnight by agar dilution method; in short: as §1
[7] = tested on: Staphylococcus aureus; assay: Antibacterial activity against methicillin-resistant Staphylococcus aureus isolate 5 incubated overnight by agar dilution method; in short: as §1
[8] = tested on: Staphylococcus aureus; assay: Antibacterial activity against methicillin-resistant Staphylococcus aureus isolate 6 incubated overnight by agar dilution method; in short: as §1
[9] = tested on: Staphylococcus aureus; assay: Antibacterial activity against methicillin-resistant Staphylococcus aureus isolate 7 incubated overnight by agar dilution method; in short: as §1
[10] = tested on: Staphylococcus aureus; assay: Antibacterial activity against methicillin-resistant Staphylococcus aureus isolate 8 incubated overnight by agar dilution method; in short: as §1
[11] = tested on: Staphylococcus aureus; assay: Antibacterial activity against methicillin-resistant Staphylococcus aureus isolate 9 incubated overnight by agar dilution method; in short: as §1
[12] = tested on: Staphylococcus aureus; assay: Antibacterial activity against methicillin-resistant Staphylococcus aureus isolate 10 incubated overnight by agar dilution method; in short: as §1

SMILES | MIC [1] [µg/mL] | MIC [2] [µg/mL] | MIC [3] [µg/mL] | MIC [4] [µg/mL] | MIC [5] [µg/mL] | MIC [6] [µg/mL] | MIC [7] [µg/mL] | MIC [8] [µg/mL] | MIC [9] [µg/mL] | MIC [10] [µg/mL] | MIC [11] [µg/mL] | MIC [12] [µg/mL]
C=C1C[C@@]23C=CC(=O)[C@@](C)(CCC(=O)Nc4c(O)ccc(C(=O)O)c4O)[C@@H]2C[C@@H]1CC3 [PLATENCIN] | 1 (≈ 2.35 µM) | 1 (≈ 2.35 µM) | 1 (≈ 2.35 µM) | 1 (≈ 2.35 µM) | 1 (≈ 2.35 µM) | 1 (≈ 2.35 µM) | 1 (≈ 2.35 µM) | 1 (≈ 2.35 µM) | 1 (≈ 2.35 µM) | 1 (≈ 2.35 µM) | 1 (≈ 2.35 µM) | 1 (≈ 2.35 µM)
C[C@]12C[C@]34C[C@@H]1C[C@H](O2)[C@H]3[C@](C)(CCC(=O)Nc1c(O)ccc(C(=O)O)c1O)C(=O)C[C@@H]4SC(=O)c1cc(F)cc(F)c1 |  | 2 (≈ 3.25 µM) | 1 (≈ 1.62 µM) | 1 (≈ 1.62 µM) | 2 (≈ 3.25 µM) | 2 (≈ 3.25 µM) | 2 (≈ 3.25 µM) | 1 (≈ 1.62 µM) | 2 (≈ 3.25 µM) | 2 (≈ 3.25 µM) | 2 (≈ 3.25 µM) | 2 (≈ 3.25 µM)
Cc1ccc(S[C@H]2CC(=O)[C@@](C)(CCC(=O)Nc3c(O)ccc(C(=O)O)c3O)[C@@H]3[C@@H]4C[C@H]5C[C@]23C[C@]5(C)O4)cc1 | 2 (≈ 3.54 µM) | 4 (≈ 7.07 µM) | 2 (≈ 3.54 µM) | 2 (≈ 3.54 µM) | 2 (≈ 3.54 µM) | 2 (≈ 3.54 µM) | 4 (≈ 7.07 µM) | 2 (≈ 3.54 µM) | 4 (≈ 7.07 µM) | 2 (≈ 3.54 µM) | 2 (≈ 3.54 µM) | 2 (≈ 3.54 µM)
C[C@]12C[C@]34C[C@@H]1C[C@H](O2)[C@H]3[C@](C)(CCC(=O)Nc1c(O)ccc(C(=O)O)c1O)C(=O)C[C@@H]4SC(=O)c1cc(C(F)(F)F)cc(C(F)(F)F)c1 |  | 1 (≈ 1.4 µM) | 1 (≈ 1.4 µM) | 1 (≈ 1.4 µM) | 1 (≈ 1.4 µM) | 1 (≈ 1.4 µM) | 1 (≈ 1.4 µM) | 1 (≈ 1.4 µM) | 2 (≈ 2.79 µM) | 1 (≈ 1.4 µM) | 1 (≈ 1.4 µM) | 1 (≈ 1.4 µM)
CC(=O)S[C@H]1CC(=O)[C@@](C)(CCC(=O)Nc2c(O)ccc(C(=O)O)c2O)[C@@H]2[C@@H]3C[C@H]4C[C@]12C[C@]4(C)O3 | 4 (≈ 7.73 µM) | 2 (≈ 3.86 µM) | 2 (≈ 3.86 µM) | 2 (≈ 3.86 µM) | 2 (≈ 3.86 µM) | 2 (≈ 3.86 µM) | 2 (≈ 3.86 µM) | 2 (≈ 3.86 µM) | 4 (≈ 7.73 µM) | 2 (≈ 3.86 µM) | 2 (≈ 3.86 µM) | 2 (≈ 3.86 µM)
C[C@]12C[C@]34C[C@@H]1C[C@H](O2)[C@H]3[C@](C)(CCC(=O)Nc1c(O)ccc(C(=O)O)c1O)C(=O)C[C@@H]4SC(=O)c1ccc(Cl)cc1 | 2 (≈ 3.26 µM) | 1 (≈ 1.63 µM) | 1 (≈ 1.63 µM) | 1 (≈ 1.63 µM) | 1 (≈ 1.63 µM) | 1 (≈ 1.63 µM) | 1 (≈ 1.63 µM) | 1 (≈ 1.63 µM) | 1 (≈ 1.63 µM) | 1 (≈ 1.63 µM) | 1 (≈ 1.63 µM) | 1 (≈ 1.63 µM)
Cc1ccc(C(=O)S[C@H]2CC(=O)[C@@](C)(CCC(=O)Nc3c(O)ccc(C(=O)O)c3O)[C@@H]3[C@@H]4C[C@H]5C[C@]23C[C@]5(C)O4)cc1 | 2 (≈ 3.37 µM) | 1 (≈ 1.68 µM) | 1 (≈ 1.68 µM) | 1 (≈ 1.68 µM) | 1 (≈ 1.68 µM) | 1 (≈ 1.68 µM) | 2 (≈ 3.37 µM) | 1 (≈ 1.68 µM) | 2 (≈ 3.37 µM) | 1 (≈ 1.68 µM) | 1 (≈ 1.68 µM) | 1 (≈ 1.68 µM)
C[C@]12C[C@]34C[C@@H]1C[C@H](O2)[C@H]3[C@](C)(CCC(=O)Nc1c(O)ccc(C(=O)O)c1O)C(=O)C[C@@H]4SC(=O)c1ccccc1F | 2 (≈ 3.35 µM) | 1 (≈ 1.67 µM) | 1 (≈ 1.67 µM) | 1 (≈ 1.67 µM) | 1 (≈ 1.67 µM) | 1 (≈ 1.67 µM) | 2 (≈ 3.35 µM) | 1 (≈ 1.67 µM) | 2 (≈ 3.35 µM) | 1 (≈ 1.67 µM) | 1 (≈ 1.67 µM) | 1 (≈ 1.67 µM)

Source: ChEMBL document CHEMBL4138284, “Biomimetic Stereoselective Sulfa-Michael Addition Leads to Platensimycin and Platencin Sulfur Analogues against Methicillin-Resistant Staphylococcus aureus” (J Nat Prod, 2018)
